# Assay outcomes from PubChem BioAssay.
# Fibroblast inh: blocks proliferation of human lung fibroblasts; LL 47 human lung fibroblast viability, ATP luminescence; hits give low values; AID 719; actives 1.1% (n = 85,000); viability, % at 10 µM;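 active = viability at or below 50% in the single dose screen; inactive = viability above 50%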;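 note: compound exposure lasted 72 h before the ATP readout; 100% = median luminescence of untreated cell-only wells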
#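 Material: human LL 47 lung fibroblast cells; quantity: 1,150 cells/well; medium: IMEM plus 15% FBS; doses: 0.1% DMSO in all compound wells; timing: overnight attachment after seeding, then 72 h compound exposure at 37 °C; detection: CellTiter-Glo luminescence; measure: % viability of median cell-only signal; controls: cell-only wells, no compound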
# HCT116 bCat-KO: beta-catenin-lacking colon tumor cell growth suppression. actives 1.5% (n = 140,000). AID 818. viability, % at 10 µM. HCT116 beta-catenin knockout viability, CellTiter-Glo, 60 h; hits give low values;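 active = viability at or under a set limit, the compound median less 4 SD, cut at about 6% in these data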;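 note: 0% = Hyamine 1622 control at 20 µM and 100% = untreated cell control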
# HUVEC prolif 384: human endothelial cell proliferation inhibition | viability, % at 10 µM (by protocol) | HUVEC proliferation, CellTiter-Glo luminescence, 72 h; hits give low values | actives 1.1% (n = 86,000);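 active = viability at or below 30%; inactive = viability above 30%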;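 note: 100% = median luminescence of DMSO-only cell control wells on each plate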
# PTEN del growth: PTEN-deleted cell growth suppression | HCT116 PTEN-null viability, CellTiter-Glo, 60 h; hits give low values | viability, % at 10 µM | actives 1.2% (n = 140,000) | AID 827;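 active = viability at or below a set limit, 4 SD under the median of all tested compounds, cut at about 3.7% in these data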;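 note: PTEN knockout HCT116 line with beta catenin targeted HCT116 as companion control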
# H69AR inhibit: growth inhibitors of human H69AR lung tumor cells | H69AR lung tumor viability, ATP luminescence, 72 h; hits give low values | viability, % at 10 µM | actives 6% (n = 85,000);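 active = viability at or below 40%; inactive = viability above 40%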;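 note: multidrug resistant small cell line overexpressing MRP-1 efflux transporter; 100% = mean luminescence of untreated control wells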
# Cav3 T inh: human Cav3.2 channel inhibition, primary screen; O95180; Cav3.2-expressing cells, Fluo-4 calcium fluorescence FDSS; hits give low values; B-score at 10 µM; actives 4% (n = 100,000); AID 449739;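 active = single-dose well whose peak fluorescence ratio is a statistical outlier from its plate by either plate-standardised score or position-corrected B-score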
# * = called active by the depositor; . = no result given. Most compounds without a hit are left out; they make up all but 7.1% or so of the library.
SMILES,Fibroblast inh,HCT116 bCat-KO,HUVEC prolif 384,PTEN del growth,H69AR inhibit,Cav3 T inh
Cc1cc(C)c2c(n1)nn1c(N3CCN(c4ccccc4C)CC3)cc(C)nc21,92,.,66,.,37*,.
O=C(Nc1ccc(Cl)c(Cl)c1)Nc1ccc(N2CCCC2)c(S(=O)(=O)Nc2ccccc2Cl)c1,.,1.6*,.,1.4*,.,.
CCCCCCCCS(=O)c1sc2nc3c(cc2c1N)CCCC3 (stereo not drawn),94,82,84,94,95,-4.8*
COc1ccc(CNc2nc(NCc3ccc(OC)cc3)n(C(=O)c3ccccc3[N+](=O)[O-])n2)cc1,.,85,.,74,.,-2.2
CCNS(=O)(=O)c1ccc(S(=O)(=O)N(Cc2ccccn2)C2CCCCC2)cc1,90,90,101,90,97,-0.81
CCn1c(SCC(=O)N2c3ccccc3Sc3ccccc32)nc2c1c(=O)n(C)c(=O)n2C,88,.,79,.,56,-0.48
CCOc1cc2nc(-c3ccc(OC)c(OC)c3)nc(NCCCN3CCOCC3)c2cc1OC,82,65,58,57,18*,0.85
COc1cccc(CN(C(=O)Cc2c[nH]c3ccccc23)C(C(=O)NC2CCCCC2)c2cccs2)c1 (stereo not drawn),.,35,.,35,.,-6.6*
CC1=NOC(=O)/C1=C/c1ccc(-c2ccc(Cl)cc2)o1,8.7*,18,56,16,2.5*,0.14
CCN(CC)c1ccc(NC(=O)c2cccc(OC)c2)c(C)c1,72,20,55,23,19*,-1.2
O=c1oc2c(CN3CCOCC3)c(O)ccc2c2c1CCC2,105,92,106,90,104,-0.054
COc1ccc(-n2c(Cc3cccn3C)nnc2SCC(=O)Nc2ccccc2F)cc1,94,74,102,78,80,-4.4*
COc1cccc(-c2cc(C(=O)N3CCN(c4ncccn4)CC3)c3ccccc3n2)c1,99,32,58,27,19*,.
O=C(NC(=S)Nc1cc(-c2nc3ccccc3[nH]2)ccc1Cl)c1ccc2c(c1)OCO2,.,1.6*,.,1.5*,.,.
CCc1nc(Nc2ccncc2)c2oc3ccccc3c2n1,58,2.0*,99,1.7*,97,-0.32
c1ccc2c(c1)OCC(c1csc3ncnc(N4CCCCC4)c13)O2 (stereo not drawn),.,59,113,68,82,0.14
O=c1ccc2cc(O)c(O)cc2o1,85,80,70,77,37*,-1.5
Cc1ccc(NC(=O)c2ccc(Cn3cc([N+](=O)[O-])cn3)cc2)c(C)c1,.,87,.,85,.,.
CCCc1nn(C)c(C(=O)Nc2ccc3ccccc3c2)c1Cl,.,86,.,83,.,.
CCOC(=O)c1c(NC(=O)C(C)N2CCN(S(=O)(=O)c3cccs3)CC2)sc2c1CCC(C)C2 (stereo not drawn),.,84,.,79,.,.
O=C(CN1CCOCC1)Nc1ccc(OCc2ccccc2)cc1,102,86,86,81,6.9*,-0.16
Cc1ccc2nc(-c3ccccn3)cc(C(=O)N3CCN(c4ncccn4)CC3)c2c1,106,79,80,75,57,0.12
COc1ccc(-c2nnc3n2N=C(C)CS3)cc1,97,80,80,100,84,.
COc1ccccc1-c1c(C(F)(F)F)oc2cc(OCC(=O)Nc3ccccc3C(F)(F)F)ccc2c1=O,.,87,.,84,.,.
Cc1ccc(NC(=O)CSCC#N)cc1Cl,.,100,.,90,.,.
SMILES,Fibroblast inh,HCT116 bCat-KO,HUVEC prolif 384,PTEN del growth,H69AR inhibit,Cav3 T inh
CCCC(=O)NC(Nc1cc(C(F)(F)F)ccc1Cl)C(Cl)(Cl)Cl (stereo not drawn),.,20,.,5,.,-1.9
N#C/C(=C/c1ccc(N2CCCCC2)cc1)c1cccc(F)c1,.,66,.,71,.,.
CCOC(=O)/C(=N\Nc1ccc(Cl)cc1)Sc1nnc(-c2ccc(OC)cc2)n1C,.,95,.,93,.,.
Oc1cccc(O)c1O,.,.,.,.,.,0.86
Cc1ccc(S(=O)(=O)/N=C2\C(=O)c3ccccc3C([O-])=C2n2cc[n+](CCC(C)C)c2)cc1,44*,3.7*,4.4*,6,42,0.46
c1ccc(-c2oc3ncnc(NCCCN4CCOCC4)c3c2-c2ccccc2)cc1,75,36,37,34,3.1*,0.044
Cc1ccc(S(=O)(=O)CCC(=O)c2ccc(O)cc2O)cc1,87,45,87,30,1.0*,2.6
S=C(NCc1ccccc1)NCC1COc2ccccc2O1 (stereo not drawn),.,87,.,88,.,-4.5*
COc1cccc(N(C(=O)c2ccco2)C(C(=O)NC2CCCC2)c2cccnc2)c1 (stereo not drawn),98,102,95,101,101,0.92
CC1CCN(S(=O)(=O)c2cccc(C(=O)NCc3ccco3)c2)CC1,.,95,99,105,106,.
CCCCCn1c(CN2CCN(c3cccc(Cl)c3)CC2)nc2c1c(=O)n(C)c(=O)n2C,95,.,81,.,76,-4.1
O=C(Nc1ccc(F)cc1)Nc1ccc(N2CCCC2)c(S(=O)(=O)Nc2ccccc2Cl)c1,.,2.8*,.,1.9*,.,.
Cc1cc2c(c(=O)o1)C(C13C=CC(CC1)C3)C(C#N)=C(N)O2 (stereo not drawn),97,88,98,94,91,.
Cc1c(C(=O)C(=O)N2CCCc3ccccc32)c2ccccc2n1C,.,25,.,20,.,.
O=C1NC(c2ccc3c(c2)OCO3)Nc2ccccc21 (stereo not drawn),89,27,63,28,27*,.
COc1ccc(-c2csc(N(CCCN(C)C)C(=O)c3cccs3)n2)cc1,94,51,76,62,22*,.
O=[N+]([O-])c1cccc(N=NN(CCO)c2cccc([N+](=O)[O-])c2)c1,102,100,82,102,59,-0.18
COc1ccc(/C=C2\CCc3ccccc3C2=O)cc1Cn1cccn1,.,2.9*,.,2.2*,.,-3.7*
COC(=O)/C(=C\Nc1ccc(Cl)cc1Cl)NC(=O)c1ccc(Cl)cc1Cl,89,65,27*,63,21*,.
COc1ccc2cc(CCN3C(=O)c4ccccc4C3=O)c(=O)[nH]c2c1,.,100,.,100,.,.
COC(=O)c1nn(-c2ccccc2)c(-c2ccccc2)c1C(=O)c1ccccc1,.,70,.,68,.,-7.8*
FC(F)(F)c1cccc(Cn2nnnc2-c2cccc(C(F)(F)F)c2)c1,.,78,.,73,.,-2.8
CN1CCN(S(=O)(=O)c2ccc3c(c2)OCCO3)CC1,98,89,99,105,102,-0.3
COc1ccc2nc(/C=N/NC(=O)[C@H](C)NC(=O)OC(C)(C)C)ccc2c1,.,91,.,100,.,.
O=c1c2cc(Br)ccc2nc(-c2cccc(C(F)(F)F)c2)n1O,.,18,.,18,.,-7.9*
COc1ccc2nc(NC(=S)N(C)C)sc2c1,99,54,85,48,60,-0.16
Cc1ccc(C)n1-c1ccc(NC(=O)c2ccccc2)cc1,.,18,.,19,.,.
O=c1c2ccccc2c(-c2ccccc2)nn1Cc1ccc(Cl)cc1,.,97,.,83,.,0.66
CC(C)NC(=O)c1cc(-c2ccco2)nn1-c1ccc(Cl)cc1,.,71,.,75,.,-4
O=C(CSc1nnc(-c2cccs2)n1-c1ccccc1)c1ccc2c(c1)OCCO2,77,.,34,.,17*,0.29
